Holding throughout (type): functional
The subject of assay [1] is Streptococcus pyogenes. In words: Antibacterial activity was determined against gram positive organism, Streptococcus pyogenes C203. Particulars: Streptococcus pyogenes; read-out: MIC. The method in brief:
(§1)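 MIC (µg/mL) by standard microtitration against a panel of 10 Gram-positive and Gram-negative organisms; values averaged from multiple experiments.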

For assay [2], the system named is Enterobacter cloacae. Nature of the assay: Antibacterial activity was determined against gram negative organism, Enterobacter cloacae MA2646. Particulars: Enterobacter cloacae; read-out: MIC.
For assay [3], the system named is Pseudomonas aeruginosa. Nature of the assay: Antibacterial activity was determined against gram negative organism, Pseudomonas aeruginosa UI-18. As to conditions: Pseudomonas aeruginosa; read-out: MIC. The gist of the method: as §1
Assay [4] deals with Streptococcus pneumoniae. In words: Antibacterial activity was determined against gram positive organism, Streptococcus pneumoniae SV-1. Particulars: Streptococcus pneumoniae; read-out: MIC. The gist of the method:
as §1

Assay [5] concerns Enterococcus faecalis. In words: Antibacterial activity was determined against gram positive organism, Streptococcus faecalis MGH-2. As to conditions: Enterococcus faecalis; read-out: MIC. The method in brief:
as §1

Assay [6] has as its system Bacteria. Nature of the assay: MIC ratio measured as the mean MICs of gram-positive bacteria. The method in brief: (§2)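 Geometric mean of the microtitration MICs (µg/mL) over the Gram-negative organisms, and separately over the Gram-positive organisms, of the 10-strain panel; individual MICs averaged from multiple experiments.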
Assay [7] concerns Staphylococcus aureus. In words: Antibacterial activity was determined against gram positive organism, Staphylococcus aureus H228. As to conditions: Staphylococcus aureus; read-out: MIC. The gist of the method: as §1
For assay [8], the system named is Escherichia coli. Nature of the assay: The in vivo potency was determined in female charles river CD-1 mice infected with Escherichia coli after sc administration. Particulars: Escherichia coli, sc; read-out: PD50. The gist of the method:
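Acute lethal systemic infection in female CD-1 mice, 16 mice per route; single subcutaneous dose given at the time of challenge; median protective dose (PD50, mg/kg) determined.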

Assay [9] concerns the target DNA gyrase (Escherichia coli) (UniProt P0AES6+P0AES4). Nature of the assay: Minimum inhibitory concentration against Escherichia coli DNA-gyrase in supercoiling assay.
In assay [10] the test system is Escherichia coli. Nature of the assay: The in vivo potency was determined in female charles river CD-1 mice infected with Escherichia coli after peroral administration. As to conditions: Escherichia coli, po; read-out: PD50. The gist of the method:
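Acute lethal systemic infection in female CD-1 mice, 16 mice per route; single dose given orally by gavage at the time of challenge; median protective dose (PD50, mg/kg) determined.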

Assay [11] concerns Klebsiella pneumoniae. Nature of the assay: Antibacterial activity was determined against gram negative organism, Klebsiella pneumoniae MGH-2. Particulars: Klebsiella pneumoniae; read-out: MIC. The gist of the method: as §1
For assay [12], the system named is Bacteria. In words: MIC ratio measured as the mean MICs of gram-negative bacteria. The method in brief: as §2
The test system of assay [13] is Bacteria. In words: Antibacterial activity was determined against gram negative organism, Providencia rettgeri. M1771. As to conditions: Bacteria; read-out: MIC. The gist of the method: as §1
For assay [14], the system named is Staphylococcus aureus. In words: Antibacterial activity was determined against gram positive organism, Staphylococcus aureus UC76. As to conditions: Staphylococcus aureus; read-out: MIC. The gist of the method: as §1
In assay [15] the test system is Escherichia coli. In words: Antibacterial activity was determined against gram negative organism, Escherichia coli vogel. Particulars: Escherichia coli; read-out: MIC. The method in brief: as §1

Each structure is given as a SMILES string. Converted amounts (≈) assume the structure as drawn.

Here are results for six compounds from ChEMBL document CHEMBL1125826, “Synthesis and biological activity of 5-amino- and 5-hydroxyquinolones, and the overwhelming influence of the remote N1-substituent in determining the structure-activity relationship” (1991).

Regarding `CC1CN(c2c(F)cc3c(=O)c(C(=O)O)cn(C4CC4)c3c2F)CCN1` (stereo not drawn), the MIC in [1] was determined as 0.4 µg/mL (≈ 1.1 µM); in assay [2] it was 0.05 µg/mL (≈ 0.138 µM); in assay [3], 0.4 µg/mL (≈ 1.1 µM); in [4] it was 0.4 µg/mL (≈ 1.1 µM); in assay [5], 0.4 µg/mL (≈ 1.1 µM); in [7], 0.2 µg/mL (≈ 0.55 µM). The MIC was found to be 1 µg/mL (≈ 2.75 µM) in assay [9]; 0.025 µg/mL (≈ 0.0688 µM) in assay [11]; 0.1 µg/mL (≈ 0.275 µM) in assay [13]; 0.1 µg/mL (≈ 0.275 µM) in [14]; 0.025 µg/mL (≈ 0.0688 µM) in [15]. For the same compound, the “Geometric mean MIC over Gram-positive bacteria (µg/mL)” value in assay [6] was determined as 0.26. In addition, the values for the ED50 in assay [8] and in assay [10] were 0.4 mg/kg and 0.8 mg/kg, respectively. Moreover, the Geometric mean MIC over Gram-negative bacteria (µg/mL) in [12] is 0.066.

Consider `CCNCC1CCN(c2c(F)cc3c(=O)c(C(=O)O)cn4c3c2OCC4C)C1` (stereo not drawn), for which the MIC in assay [1] is 0.013 µg/mL (≈ 0.0334 µM); in [2], 0.2 µg/mL (≈ 0.514 µM); in [3], 0.8 µg/mL (≈ 2.05 µM); in assay [4] it was 0.1 µg/mL (≈ 0.257 µM); in assay [5], 0.1 µg/mL (≈ 0.257 µM); in assay [7], 0.2 µg/mL (≈ 0.514 µM). Moreover, the MIC in assay [9] is 0.5 µg/mL (≈ 1.28 µM); in assay [11], 0.4 µg/mL (≈ 1.03 µM); in assay [13], 0.8 µg/mL (≈ 2.05 µM); in assay [14] it was 0.025 µg/mL (≈ 0.0642 µM); in assay [15], 0.2 µg/mL (≈ 0.514 µM). The “Geometric mean MIC over Gram-positive bacteria (µg/mL)” value in [6] is on record as 0.057. For the same compound, the ED50 is 11 mg/kg in assay [8] and over 100 mg/kg in assay [10]. Besides, the Geometric mean MIC over Gram-negative bacteria (µg/mL) in [12] came to 0.4.

`O=C(O)c1cn(C2CC2)c2cc(N3CCNCC3)c(F)c(O)c2c1=O`: the MIC in assay [1] is 0.4 µg/mL (≈ 1.15 µM); in assay [2], 0.05 µg/mL (≈ 0.144 µM); in assay [3], 0.4 µg/mL (≈ 1.15 µM); in assay [4], 0.8 µg/mL (≈ 2.3 µM); in assay [5] it was 0.8 µg/mL (≈ 2.3 µM); in assay [7], 3.1 µg/mL (≈ 8.92 µM). The MIC in assay [9] was found to be 1 µg/mL (≈ 2.88 µM); in assay [11], 0.1 µg/mL (≈ 0.288 µM); in [13], 0.1 µg/mL (≈ 0.288 µM); in [14], 0.2 µg/mL (≈ 0.576 µM); in [15] it was 0.025 µg/mL (≈ 0.072 µM). For the same compound, the ED50 in [8] is 0.1 mg/kg; in assay [10] it was 3 mg/kg.

As to `NC1CCN(c2cc3c(c(O)c2F)c(=O)c(C(=O)O)cn3C2CC2)C1` (stereo not drawn), the MIC worked out at 0.1 µg/mL (≈ 0.288 µM) in assay [1]; 0.025 µg/mL (≈ 0.072 µM) in [2]; 0.2 µg/mL (≈ 0.576 µM) in assay [3]; 0.05 µg/mL (≈ 0.144 µM) in [4]; 0.2 µg/mL (≈ 0.576 µM) in assay [5]; 0.1 µg/mL (≈ 0.288 µM) in assay [7]. For the same compound, the MIC stood at 1 µg/mL (≈ 2.88 µM) in assay [9]; 0.025 µg/mL (≈ 0.072 µM) in assay [11]; 0.05 µg/mL (≈ 0.144 µM) in assay [13]; 0.013 µg/mL (≈ 0.0374 µM) in [14]; 0.013 µg/mL (≈ 0.0374 µM) in assay [15]. Also, the “Geometric mean MIC over Gram-positive bacteria (µg/mL)” value in [6] is on record as 0.066. Moreover, the ED50 amounted to 0.4 mg/kg in assay [8] and 3 mg/kg in [10]. Besides, the Geometric mean MIC over Gram-negative bacteria (µg/mL) in [12] was determined as 0.038.

Turning to `CCNCC1CCN(c2c(F)cc3c(=O)c(C(=O)O)cn(C4CC4)c3c2Cl)C1` (stereo not drawn), the MIC in assay [1] amounted to 0.006 µg/mL (≈ 0.0147 µM); in assay [2], 0.05 µg/mL (≈ 0.123 µM); in assay [3], 0.8 µg/mL (≈ 1.96 µM); in assay [4], 0.003 µg/mL (≈ 0.00736 µM); in assay [5], 0.013 µg/mL (≈ 0.0319 µM); in assay [7] it was 0.013 µg/mL (≈ 0.0319 µM). Moreover, the MIC in assay [9] is 0.25 µg/mL (≈ 0.613 µM); in assay [11] it was 0.1 µg/mL (≈ 0.245 µM); in assay [13] it was 0.2 µg/mL (≈ 0.49 µM); in [14] it was 0.003 µg/mL (≈ 0.00736 µM); in assay [15], 0.05 µg/mL (≈ 0.123 µM). Besides, the “Geometric mean MIC over Gram-positive bacteria (µg/mL)” value in assay [6] turned out to be 0.006. The ED50 in assay [8] came to 1 mg/kg; in assay [10], 4 mg/kg. The Geometric mean MIC over Gram-negative bacteria (µg/mL) in assay [12] was found to be 0.13.

`CCNCC1CCN(c2c(F)c(N)c3c(=O)c(C(=O)O)cn4c3c2OCC4C)C1` (stereo not drawn): the MIC came to 0.1 µg/mL (≈ 0.247 µM) in assay [1]; 1.6 µg/mL (≈ 3.96 µM) in assay [2]; 12.5 µg/mL (≈ 30.9 µM) in [3]; 0.4 µg/mL (≈ 0.989 µM) in assay [4]; 0.4 µg/mL (≈ 0.989 µM) in [5]; 0.8 µg/mL (≈ 1.98 µM) in assay [7]. The MIC in assay [9] was found to be 7.5 µg/mL (≈ 18.5 µM); in assay [11], 0.8 µg/mL (≈ 1.98 µM); in [13] it was 3.1 µg/mL (≈ 7.66 µM); in [14], 0.1 µg/mL (≈ 0.247 µM); in assay [15], 0.8 µg/mL (≈ 1.98 µM). The “Geometric mean MIC over Gram-positive bacteria (µg/mL)” value in assay [6] was determined as 0.26. Moreover, the ED50 was 8 mg/kg in assay [8] and over 100 mg/kg in assay [10]. Besides, the Geometric mean MIC over Gram-negative bacteria (µg/mL) in [12] is 2.09.
